Rows were chosen to be rich in hits. Some 3.9% of all compounds tested hit in one or more screens of this group.
CHRM1 PAM – human M1 muscarinic receptor positive allosteric modulators, primary screen, CHO-K1 cells, Fluo-8 calcium fluorescence, 1536-well; Muscarinic acetylcholine receptor M1 (Homo sapiens), P11229; CHO-K1 hM1, ACh EC20; 0% = ACh EC20, 100% = maximal ACh; activation, % at 3 µM; hit rate 0.088% among 360,000; in the data active = activation above about 19%, passing the limit was not always enough
Target sequence (P11229 whole entry, looked up): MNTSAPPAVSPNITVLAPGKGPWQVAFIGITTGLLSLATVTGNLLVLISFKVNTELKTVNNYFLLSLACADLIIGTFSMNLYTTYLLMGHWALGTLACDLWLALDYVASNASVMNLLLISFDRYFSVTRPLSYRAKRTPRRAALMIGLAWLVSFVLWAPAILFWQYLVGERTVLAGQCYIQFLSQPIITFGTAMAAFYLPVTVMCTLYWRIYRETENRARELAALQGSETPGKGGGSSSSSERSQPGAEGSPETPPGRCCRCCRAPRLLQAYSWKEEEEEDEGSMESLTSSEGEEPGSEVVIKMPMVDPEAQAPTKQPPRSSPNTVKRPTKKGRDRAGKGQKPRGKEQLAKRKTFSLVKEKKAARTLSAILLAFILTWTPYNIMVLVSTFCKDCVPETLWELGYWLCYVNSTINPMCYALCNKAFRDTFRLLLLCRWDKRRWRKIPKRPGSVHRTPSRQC
TAAR1 antag – human TAAR1 antagonists, primary screen, Fluo-8 calcium fluorescence, CHO RD-HGA16 cells | Trace amine-associated receptor 1 (Homo sapiens), Q96RJ0 | antagonist | inhibition, % at 3 µM | hit rate 1.5% among 360,000;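 active = inhibition above a per-plate cutoff, the mean inhibition of test compounds on that plate plus 3 SD, cut at about 49% in these data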;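 note: 0% = DMSO plus EC80 beta-PEA response and 100% = DMSO alone without agonist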
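System: CHO RD-HGA16 cells bearing hTAAR1. Reagent: EC80 β-phenethylamine stimulus. Schedule: seeding 17-24 h prior, 75-min 37 °C, 30-min RT dye loading. Signal: Fluo-8 intracellular calcium dye fluorescence, real-time kinetic reads. Read-out: % inhibition from peak post-agonist over basal fluorescence ratio. Benchmarks: vehicle wells and EC80 agonist wells. Replicates: n of 1.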
TAAR1 agonist – human TAAR1 agonists, primary screen, Fluo-8 calcium fluorescence, CHO RD-HGA16 cells; Trace amine-associated receptor 1 (Homo sapiens), Q96RJ0; vehicle wells 0%, saturating PEA agonist 100%; activation, % at 3 µM; hit rate 0.99% among 360,000; AID 624467, 2012;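 active = activation above the mean activation of all test compounds in the run plus 3 SD, cut at about 38% in these data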
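System: CHO RD-HGA16 cells carrying human TAAR1 plus Gα16; Incubation: 17-24 h seeding, 75 min 37 °C dye, 30 min RT; Measured by: Fluo-8 fluorescence, 5 s baseline then 140 s kinetic read; Control set: DMSO and PEA EC100; Replication: single well for each compound.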
m5-HT2A agonist – mouse Htr2a agonists via beta-arrestin recruitment, primary screen, cell-based, luminescence | 5-hydroxytryptamine receptor 2A (Mus musculus), P35363 | CHO-K1 mHTR2A beta-arrestin complementation; percent of 30 µM serotonin response | activation, % at 7.6 µM | hit rate 0.66% among 360,000 | AID 624169, 2012;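 active = activation above a run cutoff, the mean activation of all tested compounds plus 3 SD, cut at about 14% in these data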;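 note: 0% = plate median of compound wells and 100% = 30 µM serotonin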
M1 antag – human M1 muscarinic receptor antagonists, primary screen, CHO-K1 cells, Fluo-8 calcium fluorescence, 1536-well. Muscarinic acetylcholine receptor M1 (Homo sapiens), P11229. CHO-K1 hM1, ACh EC80 antagonist. inhibition, % at 3 µM. hit rate 1.3% among 360,000;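 active = percent inhibition above its own plate's cutoff, namely the mean of that plate's compound wells plus 3 SD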;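 note: peak over basal fluorescence ratio during 140 s after agonist addition; 0% = ACh EC80 plus DMSO and 100% = DMSO alone without agonist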
M1 ag – human M1 muscarinic receptor agonists, primary screen, Fluo-8 calcium fluorescence, CHO-K1 cells, HTS. CHO-K1 hM1, agonist mode; 0% DMSO, 100% acetylcholine EC100. Muscarinic acetylcholine receptor M1 (Homo sapiens), P11229. activation, % at 3 µM. hit rate 0.33% among 360,000;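 active = activation above the run's mean compound activation plus 3 SD, cut at about 16% in these data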;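 note: peak over basal fluorescence ratio within a 140 s kinetic read after compound addition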
TAAR1 nonsel count – nonselective antagonists in TAAR1 counter-screen cells, counter-screen for hTAAR1 antagonist project, cell-based, fluorescence, calcium; counterscreen cell line, antagonist mode; hit rate 77% among 2,400; shares compounds with TAAR1 antag; inhibition, % at 3 µM; in the data active = inhibition above about 22%;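 note: CHO-Ga16 host cells stimulated with ATP at an EC80 level; 0% = agonist EC80 plus vehicle and 100% = vehicle without agonist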
TAAR1 ant conf – human TAAR1 antagonists, retest of hits, confirmation, cell-based, fluorescence. inhibition, % at 3 µM. TAAR1-expressing cells, fluorescence antagonist read-out. shares compounds with TAAR1 antag. hit rate 40% among 2,400; in the data active = inhibition above about 49%;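 note: CHO-Ga16 host cells challenged with agonist PEA near its EC80; 0% = agonist at EC80 plus vehicle and 100% = vehicle with no agonist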
Ga16 nonsel ag – calcium activation in Ga16-expressing cells, counter-screen for TAAR1 antagonist project, cell-based, fluorescence | shares compounds with TAAR1 antag | agonist counterscreen | activation, % at 3 µM | hit rate 18% among 2,400 | AID 651953, 2012; in the data active = activation above about 12%;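 note: 0% = vehicle wells and 100% = saturating stimulus response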
TAAR1 ag counter – TAAR1 activation by candidate antagonists – cell-based, fluorescence, counter-screen for TAAR1 antagonist project. shares compounds with TAAR1 antag. hTAAR1 cell line, agonist mode. activation, % at 3 µM. hit rate 2% among 2,400; in the data active = activation above about 37%;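 note: CHO cells stably expressing TAAR1 with calcium dye readout; 0% = DMSO vehicle and 100% = full agonist response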
Numbers without * were called inactive; · = no result given.

SMILES	CHRM1 PAM	TAAR1 antag	TAAR1 agonist	m5-HT2A agonist	M1 antag	M1 ag	TAAR1 nonsel count	TAAR1 ant conf	Ga16 nonsel ag	TAAR1 ag counter
O=C(N[C@H](Cc1ccccc1)C(=O)N1CCN(C(=O)N2CCOCC2)CC1)[C@H]1O[C@@H](n2ccc(=O)[nH]c2=O)[C@H](O)[C@@H]1O	·	-7	2	·	·	·	·	·	·	·
COc1cc(C#N)ccc1OCC(=O)Nc1cccc(S(=O)(=O)N(C)c2ccccc2)c1	-18	74*	12	-3	17	2	36*	49*	10	7
Cc1ccc(-c2nc(CS(=O)(=O)CC(=O)Nc3cc(F)ccc3F)c(C)o2)cc1	0	-29	2	-7	-6	-2	·	·	·	·
O=C(NCCc1ccc(Cl)cc1)C1CCN(S(=O)(=O)c2cccs2)CC1	-1	61*	13	-2	3	0	19	50*	16*	28
Nc1ccc(C(=O)N/N=C\c2ccc(OC(=O)c3ccccc3Cl)cc2)cc1	-4	68*	18	0	-2	1	29*	59*	9	25
O=C(COC(=O)CCC(=O)c1ccccc1)Nc1nnc(-c2ccccc2)o1	9	-1	1	2	-16	-2	·	·	·	·
CCOC(=O)c1ccc2ncc(C(=O)OCC)c(Nc3ccc(N4CCOCC4)cc3)c2c1	-11	57*	10	3	13	-10	36*	57*	6	3
Cc1cc(C(=O)CSc2ccc(Cl)cc2)cc(C)c1OC(=S)N(C)C	-3	63*	5	-1	8	-1	19	37	1	1
COCCn1c(SCc2ccc(OC)c(F)c2)nc2ccccc2c1=O	2	16	13	-6	0	-4	·	·	·	·
CCOC(=O)C1=CCN(S(=O)(=O)c2ccc(Br)cc2)C1c1cccc(Cl)c1 (configuration not stated)	·	5	1	·	·	·	·	·	·	·
CC(=C1N=C(c2ccccc2)OC1=O)c1cccs1	·	-18	1	·	·	·	·	·	·	·
Cc1nn(-c2ccccc2)c(N2CCCC2)c1/C=N/NC(=O)c1cc2ccccc2cc1O	-3	51*	11	-2	0	-6	44*	50*	12*	11
C(=N/Nc1nc(-c2ccccc2)cc(-c2ccccc2)n1)/c1cccnc1	-8	65*	11	-3	16	-7	31*	53*	4	3
CC1(Cc2cc(Cl)ccc2C(F)(F)F)C(=O)Nc2cc(F)ccc21 (configuration not stated)	-1	·	·	-4	-4	-6	·	·	·	·
O=C(c1ccc(Cl)c(S(=O)(=O)N2CCCCC2)c1)N1CCCC(C(F)(F)F)C1 (configuration not stated)	7	3	7	-5	-7	0	·	·	·	·
CCN=C1SC(C(=O)Nc2cccc(Br)c2)CC(=O)N1CC (configuration not stated)	-15	75*	22	0	30*	-3	37*	63*	11	10
O=C(CCC(=O)N1CCOCC1)NCCc1ccc(F)cc1	6	·	·	1	5	-1	-5	·	1	·
CCSc1nc2ccccc2c(=O)n1CCc1ccc(OC)c(OC)c1	-10	61*	4	-1	25*	-3	30*	44	4	7
CN1CCC(N(C)CC(O)c2ccccc2)CC1 (configuration not stated)	6	9	1	0	-1	-3	·	·	·	·
NC(=O)CSc1nnc(-c2ccc(S(=O)(=O)N3CCCCC3)cc2)n1-c1ccccc1	6	17	12	-1	-10	-4	·	·	·	·
O=C(NC(=S)NNC(=O)c1ccccc1O)c1cccc([N+](=O)[O-])c1	-4	-12	16	-4	10	-4	·	·	·	·
Cc1ccc(C(C(=O)NCc2ccccc2)N(Cc2ccco2)C(=O)c2snc(C(N)=O)c2N)o1 (configuration not stated)	-17	71*	14	2	24	-2	30*	56*	8	12
COCCN(C(=O)Cc1cccs1)C(C(=O)NCc1ccc(OC)cc1)c1ccc(C(C)C)cc1 (configuration not stated)	-20	64*	15	-1	16	-2	29*	54*	10	13
COc1ccc(C(=O)COC(=O)C(CCCCN2C(=O)C3C4C=CC(C4)C3C2=O)N2C(=O)C3C4C=CC(C4)C3C2=O)cc1 (configuration not stated)	-8	59*	21	3	7	0	33*	51*	9	9
COC(=O)c1cc(NC(=O)c2cc(C(C)(C)C)nn2Cc2ccc(F)cc2)ccc1N1CCOCC1	-2	63*	3	0	10	-5	31*	46	4	0
COC(=O)c1cccc(OCCCN2CCC(C(O)(c3ccccc3)c3ccccc3)CC2)c1	·	7	23	-7	·	·	·	·	·	·
Cc1ccc(SCC(=O)Nc2cccc(-c3nnc(-c4ccco4)o3)c2)cc1	-3	65*	12	5	12	1	38*	52*	10	8
O=C(COc1ccccc1C(=O)O)Nc1ccc(SC(F)F)cc1	3	-13	1	-1	2	-2	·	·	·	·
O=C(NCC(NS(=O)(=O)OCC(Cl)(Cl)Cl)c1ccccc1)C(F)(F)F (configuration not stated)	2	12	11	6	3	1	·	·	·	·
CC(C)(C)c1nnc(N/N=C/c2ccccc2)n(N)c1=O	-1	59*	13	7	-5	-2	30*	52*	9	5

Source: PubChem BioAssay (The Scripps Research Institute Molecular Screening Center)
